Bioassay records deposited in PubChem by several laboratories.
This is a sample that favours compounds with a hit; in the whole collection about 1.7% have one here.
Scp-1 inhibitor: Scp-1 phosphatase inhibitors, primary screen, biochemical, colorimetric, uHTS; Carboxy-terminal domain RNA polymerase II polypeptide A small phosphatase 1 (Homo …; Recombinant Scp1, phosphopeptide, malachite green phosphate absorbance; 340,000 tested, 0.88% active; inhibition, % at 20 µM;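 active means inhibition above about 50% at 20 µM, limit read from the data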;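 further: plate controls were DMSO wells with enzyme for no effect and wells lacking enzyme for full effect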
Target sequence (Q9GZU7 76-261 limits assumed): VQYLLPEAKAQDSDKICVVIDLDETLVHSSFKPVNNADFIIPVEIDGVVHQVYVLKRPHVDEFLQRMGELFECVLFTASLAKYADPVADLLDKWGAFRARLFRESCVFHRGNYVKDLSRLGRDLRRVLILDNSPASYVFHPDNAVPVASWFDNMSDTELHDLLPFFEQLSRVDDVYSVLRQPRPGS
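Times: enzyme reaction 45 min at room temperature, colour 5 min, stabilisation 30 min. Material: SCP-1 catalytic fragment, aa 76-261. Medium: Acidic Tris acetate buffer with magnesium and detergent. Signal: colorimetric free-phosphate detection, absorbance 630 nm. Read-out basis: % inhibition of SCP-1 phosphate liberation. Reagent: Phosphorylated 17-residue peptide substrate.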
DSG3 Ab inh: inhibitors of pemphigus antibody binding to DSG3, primary screen, biochemical, bead-based, flow cytometry, scFv-GFP. DSG3-coupled beads, scFv-anti-DSG3-GFP binding; stronger effect = lower value. 310,000 tested, 0.48% active. binding (percent of control), % at 10 µM. Desmoglein-3 (Homo sapiens), P32926;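 active means binding more than 3 SD below its plate's average and above zero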;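 further: hits lower antibody fragment binding to DSG3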
STEP inh: STEP phosphatase inhibitors, primary screen, biochemical, fluorescence intensity, uHTS; Tyrosine-protein phosphatase non-receptor type 5 (Homo sapiens), P54829; recombinant STEP, OMFP fluorogenic substrate; inhibition, % at 20 µM; 360,000 tested, 0.25% active; AID 588621, 2011;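 active means inhibition at 20 µM, scaled per plate between control wells, above about 37%, limit read from the data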;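 further: 0% = DMSO with enzyme and substrate and 100% = substrate only without enzyme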
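Measure: Control-normalized % inhibition with plate pattern correction | Test system: STEP phosphatase, cell-free reaction | Medium: pH 6.0 Bis-Tris with DTT and Tween 20 | Technique: Fluorescence, 480/540 nm | Times: Reaction 20 min, ambient temperature | Doses: Single compound dose of 20 µM, 1% DMSO final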
SUMO1 PPI mod: modulators of SUMO1 protein-protein interactions, primary screen, biochemical, uHTS. Small ubiquitin-related modifier 1 (Homo sapiens), P63165. SUMO1 binding to a labelled peptide, TR-FRET, 1 h. inhibition, % at 20 µM. 360,000 tested, 0.33% active. AID 602429, 2012; in the data active means inhibition above about 37%
Target sequence (P63165 whole entry, looked up): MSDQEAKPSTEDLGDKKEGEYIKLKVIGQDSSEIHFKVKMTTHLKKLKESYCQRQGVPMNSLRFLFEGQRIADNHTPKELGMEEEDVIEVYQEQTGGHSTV
LMPTP block: LMPTP phosphatase inhibitors, primary screen, biochemical, fluorescence intensity, uHTS | Low molecular weight phosphotyrosine protein phosphatase (Homo sapiens), P24666 | recombinant LMPTP-A, OMFP fluorogenic substrate | inhibition, % at 20 µM | 360,000 tested, 0.22% active;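 active means compounds that cut the enzyme signal by at least half of the control window in the single-dose screen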;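 further: plate controls were DMSO wells with enzyme plus substrate for no effect and substrate without enzyme for full effect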
Target sequence (P24666 whole entry, looked up): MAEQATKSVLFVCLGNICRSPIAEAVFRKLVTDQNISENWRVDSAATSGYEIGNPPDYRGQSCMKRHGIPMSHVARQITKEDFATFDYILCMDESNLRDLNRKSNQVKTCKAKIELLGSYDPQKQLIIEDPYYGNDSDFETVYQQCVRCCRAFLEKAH
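Test system: LMPTP-A phosphatase enzyme. Amount: LMPTP-A at 0.625 nM final in the reaction. Reagent: OMFP substrate, 400 µM final. Times: 50 min at room temperature. Signal: endpoint fluorescence intensity from OMFP dephosphorylation. Read-out basis: % inhibition. Benchmarks: no-enzyme and uninhibited controls.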
Scp1 confirm: Scp-1 phosphatase inhibitors, retest, confirmation, biochemical, colorimetric, single concentration; shares compounds with Scp-1 inhibitor; recombinant SCP-1 catalytic domain, phosphate release, malachite green absorbance; inhibition, % at 20 µM; 2,500 tested, 61% active;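 further: plate controls were DMSO with enzyme for no effect and buffer wells lacking enzyme for full effect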
MG interference: colorimetric readout interference by compounds, confirmation, artefact control for Scp-1 inhibitor project, biochemical, single concentration; shares compounds with Scp-1 inhibitor; Colorimetric interference counterscreen, malachite green absorbance 630 nm; apparent inhibition (interference), % at 20 µM; 2,500 tested, under 10 active;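 further: compounds added after enzyme reaction finished so only phosphate colour detection is probed; plate controls were DMSO wells with completed Scp-1 reaction for no effect and substrate wells lacking enzyme for full effect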
Scp-1 Tm shift: Scp-1 binding by thermal shift, confirmation, orthogonal assay for Scp-1 inhibitor project, biophysical, differential scanning fluorimetry; 1,500 tested, 25% active; Recombinant SCP1, Sypro Orange thermal shift Tm; shares compounds with Scp-1 inhibitor; thermal shift relative to vanadate control, % at 40 µM; AID 540329, 2011;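 active means substances whose mean melting-temperature shift, as a percentage of the reference inhibitor's shift, reaches about 5.3%, limit read from the data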;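 further: 0% = Tm of DMSO wells and 100% = Tm with sodium orthovanadate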
The depositor's hits bear a star; nt = no result given.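 How the source made its calls, unless noted: active means inhibition of at least 30% at 20 µM; inactive means the rest.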

SMILES	Scp-1 inhibitor	DSG3 Ab inh	STEP inh	SUMO1 PPI mod	LMPTP block	Scp1 confirm	MG interference	Scp-1 Tm shift
Cc1ccc(C)c(NC(=O)COC(=O)c2ccc(S(=O)(=O)N3CCCCC3)cc2)c1	0	96	1	5	0	nt	nt	nt
NCC1C2CCC(O2)C1CO (stereo not given)	nt	108	2	-1	-2	nt	nt	nt
CCOC(=O)Cc1csc(N/N=C/c2cccc([N+](=O)[O-])c2)n1	1	109	1	-10	0	nt	nt	nt
O=[N+]([O-])c1ccc(C(O)C[n+]2ccccc2)cc1 (stereo not given)	96*	101	-1	-23	-1	0	1	nt
O/N=C1\CCC\C1=C/c1ccco1	2	106	0	-1	-1	nt	nt	nt
C=CC1=C(C(=O)O)N2C(=O)[C@@H](NC(=O)/C(=N\O)c3csc(N)n3)[C@H]2SC1 (stereo in doubt)	98*	97	73*	63*	79*	60*	-11	2
CC(=O)Nc1nnc(SCC(=O)Nc2ccc(N3CCOCC3)c(Cl)c2)s1	63*	90	1	-1	1	-3	-8	nt
Cc1ccc(N(C(=O)CNC(=O)c2ccco2)C(C(=O)NC2CCCCC2)c2ccncc2)cc1F (stereo not given)	-2	120	-2	3	-1	nt	nt	nt
CC1=NN(c2nc(-c3ccc(C)cc3)cs2)C(=O)C1N=Nc1ccccc1O (stereo not given)	58*	100	2	20	2	71*	-18	7.4*
C=CCNc1nc(C(=O)OCC(=O)c2cccc(Br)c2)cs1	57*	nt	4	2	9	60*	-18	11*
O=C(NNC(=O)c1cc2cc3ccccc3nc2s1)c1cccc(C(F)(F)F)c1	75*	nt	29	0	28	71*	-14	-16
CC1=NOC(=O)/C1=C\c1ccc(-c2ccc(Cl)c(C(=O)O)c2)o1	67*	86	34	18	4	58*	-18	2
COc1ccccc1NC(=O)c1nn(-c2ccc(Cl)cc2)ccc1=O	98*	99	-1	-4	4	76*	-16	-16
COc1ccc(C(=O)NCC(=O)Nc2ccc(-c3ccccc3)cc2)cc1	95*	nt	12	4	23	84*	-8	-20
COc1ccc2[nH]c(=O)c(-c3noc(-c4ccccc4)n3)cc2c1	82*	101	39	65*	22	60*	-9	-35
CCOC(=O)/C=C/C(=O)OCC(=O)NCc1ccccc1	-3	103	-3	1	-1	nt	nt	nt
O=C(C#Cc1ccccc1)Nc1cccc(F)c1	-14	102	-1	-2	0	nt	nt	nt
O=C1COc2ccc(C(=O)COC(=O)c3ccco3)cc2N1	-8	99	0	-4	2	nt	nt	nt
Cc1ccc(C)c(N2C(=N)S/C(=C\c3ccc(-c4ccccc4C(=O)O)o3)C2=O)c1	27	92	7	34	5	nt	nt	nt
CCOc1ccc(Nc2nc3cc(S(=O)(=O)CC)ccc3o2)cc1	8	100	3	5	1	nt	nt	nt
O=C(CCS(=O)(=O)c1ccc(Br)cc1)NCCc1ccccc1	88*	106	6	13	1	62*	-16	-25
COc1cc(C(=O)NCC(=O)NCCCSc2ccccc2)cc(OC)c1OC	-5	102	-1	0	0	nt	nt	nt
CCOC(=O)C1=C(O)/C(=C/c2ccc(CNC(=O)C(=O)Nc3ccc(C)cc3)o2)N=C1C	69*	87	3	20	28	2	-17	nt
CCOC(=O)Cc1nc(-c2cccc(C(F)(F)F)c2)no1	-5	103	4	-2	-1	nt	nt	nt
COc1ccc(C2C(C#N)=C(N)OC3=C2C(=O)CC(C)(C)C3)c(OC)c1OC (stereo not given)	51*	90	0	0	-2	-16	-13	nt
SMILES	Scp-1 inhibitor	DSG3 Ab inh	STEP inh	SUMO1 PPI mod	LMPTP block	Scp1 confirm	MG interference	Scp-1 Tm shift
Cc1cc(C)c(C)c(SCC(=O)Nc2oc(C)c3c(C)n[nH]c(=O)c23)c1C	-2	-15	1	-17	-3	nt	nt	nt
Cc1nc(SCC(=O)N2CCCCC2)c2c(C)c(C)sc2n1	-5	120	2	5	-1	nt	nt	nt
CS(=O)(=O)N(CC(=O)N1CCN(Cc2ccccc2)CC1)c1cccc([N+](=O)[O-])c1	3	98	0	-13	0	nt	nt	nt
CSCCC(NS(=O)(=O)c1ccc(Cl)cc1)C(=O)OCc1cccc(Cl)c1 (stereo not given)	51*	105	-1	4	3	-6	-8	nt
O=C(Nc1cccnc1)c1ccc2nc(-c3ccccc3)c(-c3ccccc3)nc2c1	-5	196	-3	-13	1	nt	nt	nt
CC(=O)c1sc(C(=O)O)c(-c2ccco2)c1-c1ccco1	59*	100	14	-4	0	32*	-11	-9
Cc1nc(N2CCOCC2)c2c(C)c(C(=O)Nc3ccc(F)cc3Cl)sc2n1	3	103	-2	1	3	nt	nt	nt
Cc1ccc(C(=O)CSC2=C(C#N)C(c3ccco3)CC(=O)N2)c(C)c1 (stereo not given)	61*	nt	7	-11	2	56*	-11	2
N=c1c(S(=O)(=O)c2ccc(Cl)cc2)cc2c(=O)n3ccccc3nc2n1Cc1ccco1	52*	105	5	-4	5	4	-1	nt
O=C(O)c1ccccc1-c1ccccc1C(=O)Nc1ccc(-c2nc3cc(Cl)ccc3o2)cc1	-3	99	0	26	1	nt	nt	nt
COc1cc(OC)c(C2C(C#N)=C(N)OC3=C2C(=O)CC(C)(C)C3)cc1OC (stereo not given)	1	97	2	-1	0	nt	nt	nt
CC1(C(=O)Nc2nc3ccccc3s2)CC1(Br)Br (stereo not given)	2	118	0	4	-1	nt	nt	nt
COc1ccc2[nH]c(O)c(N=NC(=O)c3ccc(NS(=O)(=O)c4cccs4)cc3)c2c1	24	89	3	10	5	nt	nt	nt
